Results published in ChEMBL document CHEMBL4680104, “Structure-Based Optimization of Small-Molecule Inhibitors for the β-Catenin/B-Cell Lymphoma 9 Protein-Protein Interaction” (J Med Chem, 2018).
Active and inactive are the calls of the source. The calls are words filed in the database; no cut-off is given here.

Experiments:
[1] = molecular target: beta-catenin-B-cell lymphoma 9 protein complex (Homo sapiens) (UniProt P35222+O00512); experiment: Inhibition of protein interaction between beta-catenin (unknown origin)/BCL9 in human HEK293 cells transfected with beta-catenin assessed as reduction in Wnt/beta-catenin transactivation incubated for 24 hrs by Wnt-responsive FOP-Flash luciferase reporter assay
SW480 [2] = experiment: Cytotoxic activity in human SW480 cells at 50 to 100 uM incubated for 4 hrs by LDH release assay; type: cell-based; details: sw480, 4 h, dose 50-100 µM
Method in brief: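 SW480 cells were seeded at 2 × 10^4 cells/well and kept overnight at 37 °C. They were then exposed to a range of inhibitor concentrations for 4 h. LDH in the culture supernatant was measured with a diagnostic kit by absorbance at 490 nm. Percent cytotoxicity was calculated from experimental release against maximum release, with background subtracted. Run in triplicate.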

[3] = molecular target: T1, beta-catenin-B-cell lymphoma 9 protein complex (Homo sapiens, UniProt P35222); experiment: Inhibition of protein interaction between C-terminal 6x-histidine tagged full-length beta-catenin (1 to 781 residues) (unknown origin)/N-terminal biotinylated human BCL9 ( 350 to 375 residues) incubated for 1 hr by Alpha-screen competitive inhibition assay; type: protein-complex assay
T1 sequence (P35222 whole entry): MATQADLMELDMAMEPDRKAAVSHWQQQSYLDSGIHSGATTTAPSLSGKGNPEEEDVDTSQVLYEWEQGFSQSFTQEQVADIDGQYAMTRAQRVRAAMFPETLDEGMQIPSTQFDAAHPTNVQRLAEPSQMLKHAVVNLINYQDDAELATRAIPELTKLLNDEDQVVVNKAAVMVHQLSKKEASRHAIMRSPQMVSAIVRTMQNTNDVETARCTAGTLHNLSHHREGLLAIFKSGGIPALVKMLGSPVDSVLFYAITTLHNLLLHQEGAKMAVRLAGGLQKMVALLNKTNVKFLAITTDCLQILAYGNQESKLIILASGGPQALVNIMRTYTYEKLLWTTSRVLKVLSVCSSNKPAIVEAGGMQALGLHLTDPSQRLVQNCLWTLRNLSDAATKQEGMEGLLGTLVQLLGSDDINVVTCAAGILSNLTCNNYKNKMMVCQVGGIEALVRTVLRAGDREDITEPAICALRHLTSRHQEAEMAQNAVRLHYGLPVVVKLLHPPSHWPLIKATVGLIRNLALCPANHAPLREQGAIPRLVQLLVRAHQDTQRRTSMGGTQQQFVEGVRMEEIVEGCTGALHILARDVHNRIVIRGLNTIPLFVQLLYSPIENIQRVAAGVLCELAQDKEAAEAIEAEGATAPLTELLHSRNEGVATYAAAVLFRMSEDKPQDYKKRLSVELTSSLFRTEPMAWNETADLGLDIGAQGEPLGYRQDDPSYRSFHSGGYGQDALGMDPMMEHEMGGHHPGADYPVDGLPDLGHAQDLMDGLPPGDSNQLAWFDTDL
T1 sequence (O00512 whole entry): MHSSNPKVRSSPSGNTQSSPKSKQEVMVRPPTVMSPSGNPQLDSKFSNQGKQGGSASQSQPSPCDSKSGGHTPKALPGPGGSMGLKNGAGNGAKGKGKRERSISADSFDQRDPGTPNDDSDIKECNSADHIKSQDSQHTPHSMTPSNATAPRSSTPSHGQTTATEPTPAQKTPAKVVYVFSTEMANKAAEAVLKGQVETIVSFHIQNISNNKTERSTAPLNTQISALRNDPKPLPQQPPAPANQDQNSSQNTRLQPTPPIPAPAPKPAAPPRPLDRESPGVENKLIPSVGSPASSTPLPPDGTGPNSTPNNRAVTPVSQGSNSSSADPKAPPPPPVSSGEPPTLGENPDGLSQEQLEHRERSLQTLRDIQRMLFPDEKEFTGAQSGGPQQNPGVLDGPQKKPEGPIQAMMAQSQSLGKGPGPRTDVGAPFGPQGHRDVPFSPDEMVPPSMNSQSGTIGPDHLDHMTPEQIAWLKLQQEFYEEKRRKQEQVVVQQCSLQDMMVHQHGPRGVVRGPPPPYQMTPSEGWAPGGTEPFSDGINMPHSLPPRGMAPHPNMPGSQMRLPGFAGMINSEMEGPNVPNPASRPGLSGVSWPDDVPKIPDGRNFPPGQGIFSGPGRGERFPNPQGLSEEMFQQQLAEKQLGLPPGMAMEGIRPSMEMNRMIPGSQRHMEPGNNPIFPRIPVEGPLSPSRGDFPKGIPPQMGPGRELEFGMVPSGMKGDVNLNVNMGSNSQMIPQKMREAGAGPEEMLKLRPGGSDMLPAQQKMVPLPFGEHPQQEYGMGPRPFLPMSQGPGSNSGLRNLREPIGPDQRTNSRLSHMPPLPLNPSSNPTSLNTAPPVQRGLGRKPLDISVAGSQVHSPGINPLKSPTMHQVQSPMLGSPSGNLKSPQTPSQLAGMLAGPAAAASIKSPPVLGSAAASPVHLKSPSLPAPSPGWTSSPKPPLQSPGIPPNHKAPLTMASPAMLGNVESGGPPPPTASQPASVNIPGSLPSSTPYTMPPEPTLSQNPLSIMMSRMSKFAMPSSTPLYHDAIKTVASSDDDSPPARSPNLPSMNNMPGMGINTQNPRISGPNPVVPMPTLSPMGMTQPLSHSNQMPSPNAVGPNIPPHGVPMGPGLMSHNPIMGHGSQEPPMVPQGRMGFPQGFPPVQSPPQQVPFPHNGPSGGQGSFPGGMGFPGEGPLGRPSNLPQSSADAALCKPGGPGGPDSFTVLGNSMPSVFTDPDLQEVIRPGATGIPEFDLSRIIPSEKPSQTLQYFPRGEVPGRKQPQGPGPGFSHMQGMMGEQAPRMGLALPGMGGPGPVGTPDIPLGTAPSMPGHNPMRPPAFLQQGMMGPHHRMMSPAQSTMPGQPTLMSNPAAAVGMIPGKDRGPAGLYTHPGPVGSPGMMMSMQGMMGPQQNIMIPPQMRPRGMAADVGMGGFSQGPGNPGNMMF
Method in brief: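 Full-length β-catenin (residues 1–781) with a C-terminal His6 tag was expressed in E. coli BL21(DE3) after IPTG induction at 20 °C. It was purified by Ni-NTA, anion-exchange and size-exclusion chromatography. For the assay, 40 nM β-catenin was preincubated for 30 min at 4 °C with 5 nM biotinylated BCL9 or 10 nM biotinylated E-cadherin. Inhibitor was then added for 1 h at 4 °C, followed by 10 μg/mL donor and acceptor beads for 1 h at 4 °C. IC50 was obtained by nonlinear fit and converted to Ki by the Nikolovska-Coleska method. Triplicate, mean ± SD.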

SW480 [4] = experiment: Cytotoxicity in human SW480 cells assessed as reduction in cell viability incubated for 72 hrs by MTS assay; type: functional, cell-based; details: SW480, 72 h
Method in brief: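 Cells seeded at 5 × 10^3 cells/well, kept overnight at 37 °C, then exposed to inhibitors at various concentrations for 72 h. Viability read with a freshly mixed PMS (0.92 mg/mL) : MTS (2 mg/mL) reagent at 1:19, incubated 3 h at 37 °C, A490 measured. […] Triplicate; mean ± SD.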

inhibition [1] | Ki [3] | Structure (SMILES) | Activity (SW480 [2]) | IC50 (SW480 [4])
Active | 1.3 µM | Cl.Cl.O=C(Nc1ccc(O[C@H]2CCNC2)c(-c2ccc(F)cc2)c1)c1ccc(O[C@H]2CCNC2)c(-c2ccc3cc(F)ccc3c2)c1 | Toxic | 1.8 µM
Active | 3.5 µM | Cc1cc(F)ccc1-c1cc(NC(=O)c2ccc(O[C@H]3CCNC3)c(-c3ccc(F)c(F)c3)c2)ccc1O[C@H]1CCNC1.Cl.Cl | Toxic | 0.9 µM
Active | 1.3 µM | Cl.Cl.O=C(Nc1ccc(O[C@H]2CCNC2)c(-c2ccc(F)cc2)c1)c1ccc(O[C@H]2CCNC2)c(-c2ccc3ccsc3c2)c1 | Toxic | 2 µM
Active | 4.2 µM | Cl.Cl.O=C(Nc1ccc(O[C@H]2CCNC2)c(-c2ccc(F)cc2)c1)c1ccc(O[C@H]2CCNC2)c(C2CCC(C(F)(F)F)CC2)c1 (stereo not given in full) | Toxic | 3.6 µM
Active | 8.7 µM | Cl.Cl.O=C(Nc1ccc(O[C@H]2CCNC2)c(-c2ccc(F)cc2)c1)c1cnc(O[C@H]2CCNC2)c(-c2ccc(F)c(F)c2)c1 | Toxic | 3 µM

Structure (SMILES) | inhibition [1] | Ki [3] | Activity (SW480 [2]) | IC50 (SW480 [4])
Cl.Cl.O=C(Nc1ccc(O[C@H]2CCNC2)c(-c2ccc(F)cc2)c1)c1ccc(O[C@H]2CCNC2)c(-c2ccc(F)c(F)c2)c1 | Active | 2.1 µM | Toxic | –
Cl.Cl.O=C(Nc1ccc(O[C@@H]2CCNC2)c(-c2cccc(-c3nn[nH]n3)c2)c1)c1ccc(O[C@H]2CCNC2)c(-c2ccc(F)c(F)c2)c1 | inactive | – | – | 41 µM
